In ChEMBL document CHEMBL1126641, “Synthesis and opioid activity of dynorphin A-(1-13)NH2 analogues containing cis- and trans-4-aminocyclohexanecarboxylic acid” (J Med Chem, 1993):
Where “and” joins values, the source holds several entries; their conditions need not be identical. Identical values can stand only once. Residues, ends and D or L forms follow the SMILES beside them.

Columns and labels:
Mu-type opioid receptor = Mu-type opioid receptor (Rattus norvegicus, UniProt P33535); experiment: Compound was tested for binding affinity towards mu-opioid receptor in rat forebrain membrane using [3H]DAMGO; format: cell membranes
Mu-type opioid receptor, sequence (P33535 whole entry): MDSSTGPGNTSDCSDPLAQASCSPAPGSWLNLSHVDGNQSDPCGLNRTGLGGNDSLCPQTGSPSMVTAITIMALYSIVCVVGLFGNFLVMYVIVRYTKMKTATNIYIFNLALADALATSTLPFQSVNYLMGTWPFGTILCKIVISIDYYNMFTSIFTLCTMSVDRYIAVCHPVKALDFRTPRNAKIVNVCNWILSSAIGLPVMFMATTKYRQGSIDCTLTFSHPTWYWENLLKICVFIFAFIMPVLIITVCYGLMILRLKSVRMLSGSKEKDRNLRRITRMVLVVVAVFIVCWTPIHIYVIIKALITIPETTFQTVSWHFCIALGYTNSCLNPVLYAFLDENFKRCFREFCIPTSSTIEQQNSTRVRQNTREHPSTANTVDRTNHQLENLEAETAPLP

[1] = target: Delta-type opioid receptor (Rattus norvegicus, UniProt P33533); experiment: Compound was tested for binding affinity towards delta-opioid receptor in rat forebrain membrane using [3H]DPDPE; format: cell membranes
Delta-type opioid receptor, sequence (P33533 whole entry): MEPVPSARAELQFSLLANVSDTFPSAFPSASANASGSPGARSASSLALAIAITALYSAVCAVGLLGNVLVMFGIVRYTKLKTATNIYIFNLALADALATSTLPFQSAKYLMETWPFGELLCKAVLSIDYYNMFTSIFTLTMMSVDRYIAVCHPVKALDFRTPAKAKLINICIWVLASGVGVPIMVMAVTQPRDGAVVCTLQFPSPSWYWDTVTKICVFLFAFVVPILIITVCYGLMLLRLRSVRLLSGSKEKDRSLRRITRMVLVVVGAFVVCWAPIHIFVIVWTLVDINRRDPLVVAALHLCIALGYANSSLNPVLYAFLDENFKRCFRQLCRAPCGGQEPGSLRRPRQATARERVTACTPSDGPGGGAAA

[2] = target: T1, Opioid receptors; mu/kappa/delta (Homo sapiens, UniProt P41145+P41143+P35372); experiment: Opioid receptor activity in guinea pig ileum assay; format: tissue-based, Cavia porcellus; conditions: target entry is the homologue from another species
T1 sequence (P35372 whole entry, looked up): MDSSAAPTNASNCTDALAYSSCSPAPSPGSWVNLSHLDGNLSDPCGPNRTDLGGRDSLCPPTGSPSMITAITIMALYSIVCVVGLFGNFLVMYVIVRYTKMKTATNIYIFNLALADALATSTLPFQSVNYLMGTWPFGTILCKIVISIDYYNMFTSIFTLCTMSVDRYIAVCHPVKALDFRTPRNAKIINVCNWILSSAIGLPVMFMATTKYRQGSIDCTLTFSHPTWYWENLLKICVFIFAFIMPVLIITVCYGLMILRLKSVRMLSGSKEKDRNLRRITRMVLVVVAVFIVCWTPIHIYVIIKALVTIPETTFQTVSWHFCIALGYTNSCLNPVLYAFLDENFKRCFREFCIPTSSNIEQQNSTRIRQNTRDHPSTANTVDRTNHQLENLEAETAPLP
T1 sequence (P41143 whole entry, looked up): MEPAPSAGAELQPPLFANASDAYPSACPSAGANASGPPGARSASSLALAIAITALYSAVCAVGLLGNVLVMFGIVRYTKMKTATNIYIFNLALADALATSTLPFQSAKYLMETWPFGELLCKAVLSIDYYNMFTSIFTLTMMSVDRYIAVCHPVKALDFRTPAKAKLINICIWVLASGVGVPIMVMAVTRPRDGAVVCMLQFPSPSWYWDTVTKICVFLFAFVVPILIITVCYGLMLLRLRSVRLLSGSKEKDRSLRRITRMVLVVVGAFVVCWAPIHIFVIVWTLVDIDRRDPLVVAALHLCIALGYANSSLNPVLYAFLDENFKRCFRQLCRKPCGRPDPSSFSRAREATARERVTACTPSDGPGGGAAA
T1 sequence (P41145 whole entry, looked up): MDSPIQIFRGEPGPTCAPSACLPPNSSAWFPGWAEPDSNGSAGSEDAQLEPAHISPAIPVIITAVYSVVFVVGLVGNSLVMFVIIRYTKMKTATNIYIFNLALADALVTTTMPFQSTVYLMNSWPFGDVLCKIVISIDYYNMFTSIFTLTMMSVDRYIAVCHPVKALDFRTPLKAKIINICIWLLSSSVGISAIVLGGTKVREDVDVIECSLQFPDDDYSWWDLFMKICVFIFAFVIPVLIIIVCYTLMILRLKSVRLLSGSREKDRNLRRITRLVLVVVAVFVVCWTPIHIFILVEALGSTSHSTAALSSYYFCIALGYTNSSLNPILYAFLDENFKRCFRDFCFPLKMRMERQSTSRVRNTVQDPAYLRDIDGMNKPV

[3] = target: Kappa-type opioid receptor (Cavia porcellus, UniProt P41144); experiment: Compound was tested for binding affinity towards kappa opioid receptor in guinea pig cerebellar membrane using [3H]bremazocine; format: cell membranes, Cerebellum
Kappa-type opioid receptor, sequence (P41144 whole entry): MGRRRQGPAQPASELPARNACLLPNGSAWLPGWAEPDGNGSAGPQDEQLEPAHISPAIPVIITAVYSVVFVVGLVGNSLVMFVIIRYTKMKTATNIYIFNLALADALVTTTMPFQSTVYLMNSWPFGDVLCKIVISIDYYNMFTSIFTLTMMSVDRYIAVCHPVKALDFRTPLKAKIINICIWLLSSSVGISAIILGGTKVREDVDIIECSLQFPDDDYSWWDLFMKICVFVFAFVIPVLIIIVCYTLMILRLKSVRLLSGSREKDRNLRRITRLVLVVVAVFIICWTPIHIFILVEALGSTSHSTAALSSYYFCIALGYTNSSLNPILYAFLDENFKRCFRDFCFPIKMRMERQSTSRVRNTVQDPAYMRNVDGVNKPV
Method in brief: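 Competitive inhibition of [3H]bremazocine binding to guinea pig cerebellar membranes. The incubation mixtures contained 100 nM DAMGO. Affinity is reported as Ki.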

[4] = target: T1, Opioid receptors; mu/kappa/delta; experiment: ratio is kappa/mu/delta opioid receptors; format: protein assay
Method in brief: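 The Ki ratio κ/μ/δ is taken from three binding assays. κ: [3H]bremazocine on guinea pig cerebellar membranes, with 100 nM DAMGO present. μ: [3H]DAMGO on rat forebrain membranes. δ: [3H]DPDPE on rat forebrain membranes.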

Structure (SMILES)	Ki (Mu-type opioid receptor)	Ki [1]	IC50 [2] [nM]	Ki [3]	Ratio [4]
CC[C@H](C)[C@H](NC(=O)[C@H](CCCN=C(N)N)NC(=O)[C@H](CCCN=C(N)N)NC(=O)[C@H](CC(C)C)NC(=O)[C@H](Cc1ccccc1)NC(=O)CNC(=O)CNC(=O)[C@@H](N)Cc1ccc(O)cc1)C(=O)N[C@@H](CCCN=C(N)N)C(=O)N1CCC[C@H]1C(=O)N[C@@H](CCCCN)C(=O)N[C@@H](CC(C)C)C(=O)N[C@@H](CCCCN)C(N)=O	0.194 nM	3.88 nM	0.24	0.146 nM	–
CC[C@H](C)[C@H](NC(=O)[C@H](CCCN=C(N)N)NC(=O)[C@H](CCCN=C(N)N)NC(=O)[C@H](CC(C)C)NC(=O)[C@H](Cc1ccccc1)NC(=O)CNC(=O)C(C)(C)NC(=O)[C@@H](N)Cc1ccc(O)cc1)C(=O)N[C@@H](CCCN=C(N)N)C(=O)N1CCC[C@H]1C(=O)N[C@@H](CCCCN)C(=O)N[C@@H](CC(C)C)C(=O)N[C@@H](CCCCN)C(N)=O (HELM PEPTIDE1{Y.[Aib].G.F.L.R.R.I.R.P.K.L.K.[am]}$$$$V2.0)	10 nM	–	–	50 nM	–
CC[C@H](C)[C@H](NC(=O)[C@H](CCCN=C(N)N)NC(=O)[C@H](CCCN=C(N)N)NC(=O)[C@H](CC(C)C)NC(=O)[C@H](Cc1ccccc1)NC(=O)C1CCC(NC(=O)[C@@H](N)Cc2ccc(O)cc2)CC1)C(=O)N[C@@H](CCCN=C(N)N)C(=O)N1CCC[C@H]1C(=O)N[C@@H](CCCCN)C(=O)N[C@@H](CC(C)C)C(=O)N[C@@H](CCCCN)C(N)=O (stereo partly specified) (HELM PEPTIDE1{Y.[O=C(C1CCC(N[*:1])CC1)[*:2]].F.L.R.R.I.R.P.K.L.K.[am]}$$$$V2.0)	275 nM and 117 nM	1370 nM and 1910 nM	4090	13.4 nM and 9.1 nM	4.62 and 3.66
